According to ChEMBL document CHEMBL1145192, “Discovery of a novel class of reversible non-peptide caspase inhibitors via a structure-based approach” (J Med Chem, 2005):

Experiments:
Caspase-8 [1] = biological target: T1, Caspase-8 (Homo sapiens, UniProt Q14790); assay: Inhibitory concentration against caspase-8 expressed in Escherichia coli. BL21(DE3) by fluorometric assay
Caspase-7 = biological target: T2, Caspase-7 (Homo sapiens, UniProt P55210); assay: Inhibitory concentration against caspase-7 expressed in Escherichia coli. BL21(DE3) by fluorometric assay
T2 sequence (P55210 whole entry): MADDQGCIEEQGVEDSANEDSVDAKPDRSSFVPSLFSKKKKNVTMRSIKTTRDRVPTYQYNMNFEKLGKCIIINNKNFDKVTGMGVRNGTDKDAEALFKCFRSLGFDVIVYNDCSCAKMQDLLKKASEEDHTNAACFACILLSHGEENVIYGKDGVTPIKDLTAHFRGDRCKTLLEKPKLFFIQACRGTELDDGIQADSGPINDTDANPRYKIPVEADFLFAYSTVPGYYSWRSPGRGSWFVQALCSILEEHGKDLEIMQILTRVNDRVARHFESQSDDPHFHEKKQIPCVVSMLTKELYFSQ

Caspase-3 = biological target: T3, Caspase-3 (Homo sapiens, UniProt P42574); assay: Inhibitory concentration against caspase-3 expressed in Escherichia coli. BL21(DE3) by fluorometric assay
T3 sequence (P42574 whole entry): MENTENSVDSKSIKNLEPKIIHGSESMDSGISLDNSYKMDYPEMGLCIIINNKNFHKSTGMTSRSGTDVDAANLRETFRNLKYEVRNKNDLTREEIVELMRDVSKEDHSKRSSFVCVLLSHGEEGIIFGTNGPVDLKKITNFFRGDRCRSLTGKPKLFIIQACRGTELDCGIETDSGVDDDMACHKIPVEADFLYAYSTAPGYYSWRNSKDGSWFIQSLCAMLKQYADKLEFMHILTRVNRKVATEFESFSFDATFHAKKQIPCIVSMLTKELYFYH

Caspase-8 [2] = biological target: T1, Caspase-8; assay: Binding affinity against caspase-8 expressed in Escherichia coli. BL21(DE3) by fluorometric assay
How it was run: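 E. coli-expressed active caspase-8, titrated with Z-VAD-FMK, 25-50 nM, with 40 µM Ac-IETD-AFC in 10 mM phosphate buffer (pH 7.5), 10 mM NaCl. Fluorescence at ex 405 / em 505 nm, followed kinetically over 30 min at room temperature. Ki from Lineweaver-Burk double-reciprocal analysis over varied substrate concentrations, assuming competitive inhibition.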

T1 sequence (Q14790 217-374 limits assumed): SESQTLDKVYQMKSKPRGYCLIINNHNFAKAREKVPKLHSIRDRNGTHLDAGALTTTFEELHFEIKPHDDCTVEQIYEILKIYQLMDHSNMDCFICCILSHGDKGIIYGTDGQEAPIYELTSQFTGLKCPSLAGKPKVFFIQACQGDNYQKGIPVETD
T1 sequence (Q14790 385-479 limits assumed): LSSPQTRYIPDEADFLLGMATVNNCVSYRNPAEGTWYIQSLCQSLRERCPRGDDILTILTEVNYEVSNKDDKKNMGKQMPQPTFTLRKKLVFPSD

Compound	IC50 (Caspase-8 [1])	IC50 (Caspase-7)	IC50 (Caspase-3)	Ki (Caspase-8 [2])
O=C(Sc1cccs1)c1csc(C2COc3ccccc3O2)n1 (configuration not stated)	62 µM	> 200 µM	–	–
Cc1nc(C2COc3ccccc3O2)sc1C(=O)O (configuration not stated)	> 200 µM	> 200 µM	128 µM	–
O=C(c1csc(C2COc3ccccc3O2)n1)N1CCOCC1 (configuration not stated)	> 200 µM	> 200 µM	150 µM	–
O=C(O)c1csc(C2COc3ccccc3O2)n1 (configuration not stated)	75 µM	170 µM	> 200 µM	–
CN(C)C(=O)c1csc(C2COc3ccccc3O2)n1 (configuration not stated)	> 200 µM	> 200 µM	129 µM	–
CCOC(=O)c1csc(C2COc3ccccc3O2)n1 (configuration not stated)	–	–	–	30 µM
O=C(Oc1ccccc1)c1csc(C2COc3ccccc3O2)n1 (configuration not stated)	60 µM	> 200 µM	–	–
O=C(Oc1ccc(Cl)cc1)c1csc(C2COc3ccccc3O2)n1 (configuration not stated)	> 200 µM	> 200 µM	–	–
FC(F)(F)c1cccc(-c2csc(C3COc4ccccc4O3)n2)c1 (configuration not stated)	–	–	–	2.7 µM
O=C(NCc1ccco1)c1csc(C2COc3ccccc3O2)n1 (configuration not stated)	60 µM	> 200 µM	133 µM	–
CCOC(=O)c1ccc(N/C=C(\C#N)c2nc(-c3cc4cc([N+](=O)[O-])ccc4oc3=O)cs2)cc1	–	–	> 100 µM	–
CCOC(=O)c1sc(C2COc3ccccc3O2)nc1C (configuration not stated)	> 200 µM	> 200 µM	–	–
COc1ccc(N/C=C(\C#N)c2nc(-c3cc4cc([N+](=O)[O-])ccc4oc3=O)cs2)cc1	–	–	> 1000 µM	–
